Compounds with a hit are over-represented: about 0.99% of the library has one in this group of screens.
ABCG2 inh: human ABCG2 inhibition, ABCB1 as counter-screen; Q9UNQ0; IgMXP3 cells, JC-1 efflux, flow cytometry; inhibition, % at 6.6 µM; hit rate 0.1% among 190,000; AID 1325;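 active = inhibition above 80%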;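 also: 0% = DMSO and 100% = nicardipine control wells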
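System: two drug-resistant human cell lines, ABCG2 and ABCB1; controls: nicardipine high and DMSO low controls; times: 10 min exposure at 25 °C with rotation, no wash; detection: flow cytometry of retained JC-1 fluorescence; read-out basis: percent efflux inhibition, scaled nicardipine 100% to DMSO 0%; doses: one concentration, 6.6 µM final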
DDE Tn6 FP inh: DD(E)-Tn6 binding inhibition, primary FP screen. P02675. Fibrin DD(E) TRITC-Tn6 fluorescence polarization displacement. inhibition, % at 8.3 µM. hit rate 0.21% among 370,000. AID 720509;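 active = inhibition above a per-campaign cutoff: mean of compounds within control limits plus 3 SD, cut at about 15% in these data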;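 also: 0% = median of all compound wells on the plate and 100% = blocking peptide control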
Target sequence (P02675 whole entry, looked up): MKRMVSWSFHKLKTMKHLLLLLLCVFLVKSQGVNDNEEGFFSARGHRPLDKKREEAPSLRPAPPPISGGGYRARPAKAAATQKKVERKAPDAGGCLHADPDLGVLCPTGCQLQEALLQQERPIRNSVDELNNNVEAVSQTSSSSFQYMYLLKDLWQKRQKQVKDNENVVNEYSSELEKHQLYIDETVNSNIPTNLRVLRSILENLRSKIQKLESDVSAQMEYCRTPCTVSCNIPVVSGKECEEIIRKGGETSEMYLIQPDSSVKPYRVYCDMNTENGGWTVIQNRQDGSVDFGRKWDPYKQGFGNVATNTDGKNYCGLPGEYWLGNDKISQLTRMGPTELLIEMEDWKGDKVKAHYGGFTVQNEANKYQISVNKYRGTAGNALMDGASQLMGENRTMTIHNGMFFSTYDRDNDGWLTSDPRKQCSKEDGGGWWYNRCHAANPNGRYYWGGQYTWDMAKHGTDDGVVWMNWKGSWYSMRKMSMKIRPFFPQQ
ABCB1 inh: blocks JC-1 efflux by human ABCB1 transporter | P08183 | CCRF-Adr cells, flow cytometry | inhibition, % at 6.6 µM | hit rate 0.067% among 190,000 | AID 1326; in the data active = inhibition above about 40%;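 also: 0% = vehicle and 100% = reference inhibitor; higher value means more JC-1 retained so stronger ABCB1 efflux block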
Insulin prom up: MIN6 insulin promoter up-regulation; z-score at 5 µM; MIN6 insulin promoter-GFP reporter, high-content imaging; hits give high values; hit rate 0.3% among 190,000;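 active = z-score above 3 at 5 µM with at least 500 cells counted in the well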
GRK2 inh: blocks RNA aptamer binding to human GRK2; P25098; inhibition of aptamer binding, % at 10 µM; bead flow cytometry, FAM-aptamer displacement from GRK2; hit rate 0.59% among 330,000;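 active = inhibition of aptamer binding above 40%, roughly 3 SD of noise, on plates passing a quality check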;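 also: median bead fluorescence of bound FAM aptamer so fluorescent compounds give negative values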
Tn7 DDE FP: inhibitors of Tn7 peptide binding to human fibrin DD(E); FP displacement of FITC-Tn7 peptide from fibrin DD(E); 0% = median of compound wells per plate; hit rate 0.13% among 370,000; inhibition, % at 8.3 µM;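 active = inhibition above the mean of compounds falling within the control limits plus 3 SD of them, cut at about 14% in these data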;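 also: 0% = plate median of compound wells and 100% = 10 µM Aha-Tn7 peptide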
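Test system: human clot-derived fibrin DD(E) complex / Quantity: 2 µM final DD(E) protein / Incubation: 10 min plus 3 h, room temperature / Measured by: fluorescence polarization / Benchmarks: high control of 10 µM Aha-Tn7 peptide / Replicates: singlicate testing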
Tn7 DDE conf: DD(E)-Tn7 binding inhibition, FP confirmation; shares compounds with Tn7 DDE FP; FP displacement of TRITC-Tn7 peptide from DD(E); 0% set at plate's compound-well median; inhibition, % at 8.3 µM; hit rate 5% among 460;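 active = inhibition above the campaign cutoff, the mean of compounds within control limits plus 3 SD, cut at about 14% in these data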;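 also: 100% = median FP of high control wells holding Aha-Tn7 inhibitor peptide; displacers lower polarization since freed probe rises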
DDE Tn7 FP ctr: counter-screen hit for Tn7 peptide-fibrin DD(E) binding disruption; AID 720633; inhibition, % at 8.3 µM; TRITC-Tn7 probe displacement, fluorescence polarization; hit rate 3% among 460; shares compounds with Tn7 DDE FP;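 active = inhibition above the cutoff, the mean of compounds lying between the control bounds plus 3 SD of those compounds, cut at about 17% in these data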;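 also: 0% = median of compound sample wells and 100% = excess unlabeled Aha-Tn7 peptide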
Starred values were filed as active, the others as inactive; x = no result given.

SMILES	ABCG2 inh	DDE Tn6 FP inh	ABCB1 inh	Insulin prom up	GRK2 inh	Tn7 DDE FP	Tn7 DDE conf	DDE Tn7 FP ctr
O=C1C=C(NNC(=O)c2ccncc2)CC(c2ccccc2)C1 (centres undefined)	4	5	0	-0.08	2	29*	-7	-15
COC(=O)/C=C/C(=O)Nc1cccc(C(F)(F)F)c1	14	3	1	0.57	0	14*	-2	-3
Cc1c(C)n(Cc2ccc(-c3ccccc3C(=O)O)cc2)c2ccc(C(=O)N[C@@H](C)c3ccc([N+](=O)[O-])cc3)cc12	x	-3	x	x	x	3	x	x
COc1ccc(/C=N/N2CCN(c3ccc(Cl)cc3)CC2)cc1O	x	2	x	x	0	15*	2	-1
CN(c1ccc(OCC(=O)Nc2ccc(S(N)(=O)=O)cc2)cc1)S(=O)(=O)c1ccc(F)cc1	x	-7	x	x	x	-1	x	x
COC(=O)[C@H](CC(C)C)N(CCCc1cn(Cc2ccc(C)cc2)nn1)S(=O)(=O)c1ccc(F)cc1Br	x	-2	x	x	x	3	x	x
COC(=O)[C@]12C[C@H](CC(=O)N3CCOCC3)C(=O)N(Cc3ccco3)C1=C[C@H](COCc1ccccc1)O[C@@H]2C	x	-3	x	x	x	-8	x	x
COc1ccccc1-c1ccccc1C1=CC(=O)CC(C)(C)C1=O	x	0	x	x	x	14*	3	1
Cc1c(Br)c(C(=O)N2CCc3ccccc32)nn1C	19	6	1	0.39	0	0	x	x
CS(=O)(=O)N(CC(N)=O)c1cccc(Br)c1	3	8	1	0.26	1	4	x	x
CCOc1cc(C(C(=O)NCC2CCCO2)N(C(=O)Cn2nnc3ccccc32)c2ccc(NC(C)=O)cc2)ccc1O (centres undefined)	x	1	x	x	1	31*	-2	-7
COC(=O)[C@H](C(C)C)N1CCc2nnn(Cc3ccccc3)c2-c2cc(F)ccc2S1(=O)=O	x	4	x	x	x	1	x	x
CC(=O)Nc1ccc(-c2csc(NCCc3ccccc3)n2)cc1	x	6	x	x	9	17*	12	9
CC(C)(C)S(=O)N1Cc2cc(C(=O)NCc3ccc4c(c3)OCO4)nc(-c3cccc(-c4cc5ccccc5o4)c3)c2[C@@H]1CCO (some centres undefined)	x	-10	x	x	x	-3	x	x
Cc1cc(OC(C)CCN2CCC(C(O)(c3ccccc3)c3ccccc3)CC2)ccc1Br (centres undefined)	x	-7	x	x	x	-3	x	x
CCOC(=O)c1sc2ncc([N+](=O)[O-])cc2c1N	x	1	x	-0.11	2	1	x	x
CCCCN1CCN(C(=O)C2CCN(S(=O)(=O)c3ccc4[nH]c(=O)oc4c3)CC2)CC1	x	14	x	x	x	3	x	x
C=CC[C@@H]1NN2C(=O)[C@@H](CCc3ccccc3)[C@@H]3c4ccccc4C=NN3[C@@H]2c2ccccc21	x	-3	x	x	x	6	x	x
CC(C)C(=O)NNC(=O)CSc1ncnc2c1cnn2-c1ccccc1Cl	x	0	x	x	0	0	x	x
Cc1ccc(/C=C2\C(=O)Nc3ccccc32)o1	10	-1	0	0.43	4	8	x	x
CC[C@H]1OC(=O)[C@H](C)[C@@H](O[C@H]2C[C@@](C)(OC)[C@@H](O)[C@H](C)O2)C(C)[C@@H](O[C@@H]2O[C@H](C)C[C@H](N(C)C)[C@H]2O)[C@](C)(O)C[C@@H](C)CN(C)[C@H](C)[C@@H](O)[C@]1(C)O (some centres undefined)	x	9	x	x	x	14*	5	5
CC1Sc2ccc(S(=O)(=O)CCC(=O)Nc3ccccn3)cc2NC1=O (centres undefined)	x	1	x	x	0	-2	x	x
O=C(NC(=S)NC1CCSC1=O)c1ccccc1Cl (centres undefined)	0	-2	0	-0.49	1	15*	4	1
CCOC(=O)C(C)(C)Oc1cccc2c1S(=O)(=O)c1ccccc1-2	x	0	x	x	1	14*	2	1
Cc1cc2nc3c(=O)n(C4CCCCC4)c(=O)[nH]c3nc2cc1N	-4	-4	0	x	x	25*	17*	8
SMILES	ABCG2 inh	DDE Tn6 FP inh	ABCB1 inh	Insulin prom up	GRK2 inh	Tn7 DDE FP	Tn7 DDE conf	DDE Tn7 FP ctr
O=C(COC(=O)CNC(=O)c1cccs1)Nc1ccc(C(F)(F)F)cc1[N+](=O)[O-]	x	7	x	x	1	15*	-2	-2
O=C1CCN2C=Nc3cccc4ccc1c2c34	12	3	1	2	0	63*	30*	-8
O=c1oc2c(O)cccc2cc1-c1nc2ccccc2[nH]1	x	-4	x	x	0	36*	21*	-4
O=C(CCc1nnc(Cc2ccc(-c3ccccc3)cc2)o1)N1CCCC1	3	7	1	0.2	0	16*	-6	-9
Cc1ccc(S(=O)(=O)N2CCN(C(=O)c3cc4c(s3)CCCC4)CC2)cc1	x	12	x	x	1	-5	x	x
CC(C)C[C@H]1COc2cc(N3CCCC3)ccc2S(=O)(=O)N1C	x	1	x	x	x	2	x	x
Cc1cccc(NC(=O)[C@@H]2CC(=O)O[C@@H]2c2ccccc2)c1C	x	5	x	x	x	3	x	x
COc1ccc2c(Cl)c(C(=O)N/N=C3\CCCC(=O)C3)sc2c1	-2	1	-1	-0.11	0	32*	-7	-10
COc1ccc2c3c(cccc13)C(=O)N(O)C2=O	21	1	1	0.22	4	1	x	x
Cc1ccc(S(=O)(=O)C(C#N)c2nc3ccccc3nc2N2CCCC2)cc1 (centres undefined)	-2	1	0	1.8	2	16*	3	2
O=C(c1ccco1)N1CCN(c2ncnc3c2nnn3Cc2ccccc2Cl)CC1	8	5	3	-1	0	0	x	x
Cc1ccc(/C=N/N2C(=O)C3C(C2=O)C2C=CC3C23CC3)o1 (centres undefined)	22	-2	1	0.22	1	14*	4	4
CC1=NC(C(F)(F)F)(C(F)(F)F)C2=C(CC(C)(C)CC2=O)N1Cc1ccco1	2	-8	1	0.16	1	14*	6	3
COC(=O)[C@@H]1CC[C@H](C)[C@@H](c2ccc(C)cc2)N1C(=O)c1ccc(/C=N/OC[C@@H](O)[C@H]2O[C@@H]3OC(C)(C)O[C@@H]3[C@H]2O)cc1	-4	x	2	-1.5	x	x	x	x
CCCCNC(=S)N(C)/N=C/c1ccccc1C(=O)O	3	0	0	-0.12	0	14*	-9	-7
CC(C)CC1c2[nH]c3ccccc3c2CCN1C(=O)CCC(=O)N(C)C (centres undefined)	2	0	1	x	3	15*	3	2
CCOC(=O)C1=C(C)Nc2ccccc2N/C1=N\S(=O)(=O)c1cccc(Cl)c1	x	0	x	x	0	16*	7	-1
COCCNC(=O)c1[nH]c(C(F)(F)F)nc1-c1ccccc1	x	2	x	x	x	15*	8	2
CSCCCNC(=O)c1oc(=O)c2ccccc2c1-c1ccc(C)cc1	x	7	x	x	x	15*	-2	-3
NS(=O)(=O)c1ccc(CNC(=O)Cc2ccccc2[N+](=O)[O-])cc1	x	2	x	x	0	15*	0	2
Cc1ccc2nc(-c3ccccc3)c(Cc3ccccc3C(F)(F)F)n2c1	x	6	x	x	x	16*	1	-2
